Data reported in the RNAGym collection of RNA variant scans (doi:10.1038/nmeth.2970).

B1: NELF-E aptamer (parent)
chain: CCCAACGACUGCCGAGCGAGAUUACGCUUGAGCGCCCCACUGAGGAUGCCCACGGGCGAUUGGGGCACGG

Variants of: B1
Assay: HiTS-RAP
Conditions: with NELF-E (Drosophila)
In short: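 Aptamer DNA templates bearing a T7 promoter and a ter site were sequenced on an Illumina GAIIx flowcell. T7 RNA polymerase then transcribed them in situ, and GST-Tus halted transcription over 30 minutes at 37°C. After a 30-minute room-temperature equilibration with NELF-E-mOrange at 0.064 to 1000 nM in HEPES binding buffer, clusters were imaged, using only the first binding curve. Intensities normalised to sequencing intensity were averaged per sequence and fitted with weighted Hill fits to give Kd, retaining only fits whose variance stayed under 1,000,000.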

Variant | Kd [nM]
CCCAACGACUGCCAAGCGAGAUUACGCUAGAGCGCCCCACUGAGGAUGCCCACGGGCGAUUGGGGCACGG [G14A U29A] | 4.86
CCCAACGACUGCCAAGCGAGAUUACGCUCGAGCGCCCCACUGAGGAUGCCCACGGGCGAUUGGGGCACGG [G14A U29C] | 4.73
CCCAACGACUGCCAAGCGAGAUUACGCUGGAGCGCCCCACUGAGGAUGCCCACGGGCGAUUGGGGCACGG [G14A U29G] | 5.42
CCCAACGACUGCCAAGCGAGAUUACGCUUGAGCGCCCCACUGGGGAUGCCCACGGGCGAUUGGGGCACGG [G14A A43G] | 9.58
CCCAACGACUGCCAAGCAAGAUUACGCUUGAGCGCCCCACUGAGGAUGCCCACGGGCGAUUGGGGCACGG [G14A G18A] | 5.3
CCCAACGACUGCCAAGCGAGAUUACGCUUGAGCGCCCCACGGAGGAUGCCCACGGGCGAUUGGGGCACGG [G14A U41G] | 5.69
CCCAACGACUGCUGAGCGAGAUUACGCUUGAGCGCCUCACUGAGGAUGCCCACGGGCGAUUGGGGCACGG [C13U C37U] | 7.46
CCCAACGACUGCUGAGCGAGAUUACGCUUGAGCGCCCCACUGAGGAUGCCCACAGGCGAUUGGGGCACGG [C13U G54A] | 8.87
CCCAACGACUGCUGAGCGAGAUUACGCUUGAGCGCCCCACGGAGGAUGCCCACGGGCGAUUGGGGCACGG [C13U U41G] | 5.56
CCCAACGACUGCUGAGCGAGAUUACGCUUGAGCGCCCCACUGAGGAUGCCCACGGGCGAUUGGGGCUCGG [C13U A67U] | 3.81
CCCAACGACUGCCAAGCGAGAUUACGCUUGAGCGCCCCACUGAGGAUGCCUACGGGCGAUUGGGGCACGG [G14A C51U] | 7.06
CCCAACGACUGCUGAGCGAGAUUACGCUGGAGCGCCCCACUGAGGAUGCCCACGGGCGAUUGGGGCACGG [C13U U29G] | 5.14
CCCAACGACUGCGGAGCGAGAUUACGCUUGAGCGCCCCACUGAGGAUGCCCACGGGCGAUGGGGGCACGG [C13G U61G] | 7.74
CCCAACGACUGCGGAGCGAGAUUACGCUUGAGCGCCCCACUGAGGAUGCCCACGGGCGAUAGGGGCACGG [C13G U61A] | 38.3
CCCAACGACUGCGGAGCGAGAUUACGCUUGAGCGCCCCACUGAGGAUGCCCACGGGCGAUCGGGGCACGG [C13G U61C] | 73.4
CCCAACGACUGCCAAGCGAGAUUACGCUUAAGCGCCCCACUGAGGAUGCCCACGGGCGAUUGGGGCACGG [G14A G30A] | 5.61
CCCAACGACUGCUGAGCGAGAUUACGCUUGAGCGCCCCACUGAGGAUGCCCACGGGCGAUUGGAGCACGG [C13U G64A] | 8.04
CCCAACGACUGCUGAGCGAGAUUACGCUUGAGCGCCCCACUGAGGAUGCCCACGGGUGAUUGGGGCACGG [C13U C57U] | 4.06
CCCAACGACUGCCUGGCGAGAUUACGCUUGAGCGCCCCACUGAGGAUGCCCACGGGCGAUUGGGGCACGG [G14U A15G] | 6.08
CCCAACGACUGCCAAUCGAGAUUACGCUUGAGCGCCCCACUGAGGAUGCCCACGGGCGAUUGGGGCACGG [G14A G16U] | 6.52
CCCAACGACUGCCAAACGAGAUUACGCUUGAGCGCCCCACUGAGGAUGCCCACGGGCGAUUGGGGCACGG [G14A G16A] | 6.86
CCCAACGACUGCUGAGCGAGAUUACGCUUGAGCGCCCCACUGAGGAUGCCCACGAGCGAUUGGGGCACGG [C13U G55A] | 5.87
CCCAACGACUGCCAAGGGAGAUUACGCUUGAGCGCCCCACUGAGGAUGCCCACGGGCGAUUGGGGCACGG [G14A C17G] | 5.98
CCCAACGACUGCCAAGUGAGAUUACGCUUGAGCGCCCCACUGAGGAUGCCCACGGGCGAUUGGGGCACGG [G14A C17U] | 5.62
CCCAACGACUGCUGAUCGAGAUUACGCUUGAGCGCCCCACUGAGGAUGCCCACGGGCGAUUGGGGCACGG [C13U G16U] | 6.59
CCCAACGACUGCUGAGCGAGAUGACGCUUGAGCGCCCCACUGAGGAUGCCCACGGGCGAUUGGGGCACGG [C13U U23G] | 4.9

Variant | Kd [nM]
CCCAACGACUGCUGAGCGAGAUUACGCUUGAGCACCCCACUGAGGAUGCCCACGGGCGAUUGGGGCACGG [C13U G34A] | 6.99
CCCAACGACUGCUGAGGGAGAUUACGCUUGAGCGCCCCACUGAGGAUGCCCACGGGCGAUUGGGGCACGG [C13U C17G] | 5.11
CCCAACGACUGCUGAGUGAGAUUACGCUUGAGCGCCCCACUGAGGAUGCCCACGGGCGAUUGGGGCACGG [C13U C17U] | 4
CCCAACGACUGCCAAGCGAGAUUACGCCUGAGCGCCCCACUGAGGAUGCCCACGGGCGAUUGGGGCACGG [G14A U28C] | 7.17
CCCAACGACUGCCAAGCGAGAUUACGCUUGAGCGCCCCACUGAGGAUGCCCACGGGCGAUUGGGGCUCGG [G14A A67U] | 6.56
CCCAACGACUGCCAAGCGAGAUUACGCUUGAGCGCCCCACUGAGGAUGCCCACGGGCGAUUGGGGCGCGG [G14A A67G] | 5.51
CCCAACGACUGCUGAGCGAGAUUACGCUUGAGCGCCCCACUGAGGAUGCCCGCGGGCGAUUGGGGCACGG [C13U A52G] | 3.79
CCCAACGACUGCUGAGCGAGAUUACGCUUGAGCGCCCCACUGAGGAUGCCCUCGGGCGAUUGGGGCACGG [C13U A52U] | 10.1
CCCAACGACUGCCAAGCGAGAGUACGCUUGAGCGCCCCACUGAGGAUGCCCACGGGCGAUUGGGGCACGG [G14A U22G] | 5.03
CCCAACGACUGCCAAGCGAGACUACGCUUGAGCGCCCCACUGAGGAUGCCCACGGGCGAUUGGGGCACGG [G14A U22C] | 5.13
CCCAACGACUGCCCAGCGAGAUUACGCUUGAGCGCCCCACUGAGGAUGCCCACGGGCGAUUGGGGCACGG [G14C] | 5.95
CCCAACGACUGCCUAGCGAGAUUACGCUUGAGCGCCCCACUGAGGAUGCCCACGGGCGAUUGGGGCACGG [G14U] | 5.68
CCCAACGACUGCCAAGCGAGAUUACGCUUGAGCGCCCCACUGAGGAUGCCCACGGGCGAUUGGGGCACGG [G14A] | 4.94
CCCAACGACUGCCAAGCGAGAUUACGCUUGAGCGCCCCACUGAGGAUGCCCACGUGCGAUUGGGGCACGG [G14A G55U] | 8.79
CCCAACGACUGCCAAGCGAGAUUACGCUUGAGCGCCCCACUGAGGAUGCCCACGGGCGAUAGGGGCACGG [G14A U61A] | 30.3
CCCAACGACUGCCAAGCGAGAUUACGCUUGAGCGCCCCACUGAGGAUGCCCACGGGCGAUUGAGGCACGG [G14A G63A] | 12
CCCAACGACUGCCAUGCGAGAUUACGCUUGAGCGCCCCACUGAGGAUGCCCACGGGCGAUUGGGGCACGG [G14A A15U] | 5.39
CCCAACGACUGCCAGGCGAGAUUACGCUUGAGCGCCCCACUGAGGAUGCCCACGGGCGAUUGGGGCACGG [G14A A15G] | 6.1
CCCAACGACUGCCACGCGAGAUUACGCUUGAGCGCCCCACUGAGGAUGCCCACGGGCGAUUGGGGCACGG [G14A A15C] | 4.43
CCCAACGACUGCUGAGCGAUAUUACGCUUGAGCGCCCCACUGAGGAUGCCCACGGGCGAUUGGGGCACGG [C13U G20U] | 7.13
CCCAACGACUGCCAAGCGAGAUUACGCUUGGGCGCCCCACUGAGGAUGCCCACGGGCGAUUGGGGCACGG [G14A A31G] | 5.95
CCCAACGACUGCUGAGCGAGAUUGCGCUUGAGCGCCCCACUGAGGAUGCCCACGGGCGAUUGGGGCACGG [C13U A24G] | 5.12
CCCAACGACUGCCAAGCGAGAUUACGCUUGAGCGCCCCACUGAGGAUGCCCACGGGUGAUUGGGGCACGG [G14A C57U] | 6.72
CCCAACGACUGCUGAGCGGGAUUACGCUUGAGCGCCCCACUGAGGAUGCCCACGGGCGAUUGGGGCACGG [C13U A19G] | 6.42
CCCAACGACUGCUGAGCGUGAUUACGCUUGAGCGCCCCACUGAGGAUGCCCACGGGCGAUUGGGGCACGG [C13U A19U] | 5
CCCAACGACUGCUGAGCGAGAUUACGCUUGGGCGCCCCACUGAGGAUGCCCACGGGCGAUUGGGGCACGG [C13U A31G] | 5.17

Variant | Kd [nM]
CCCAACGACUGCUGAGCGAGAUUACGCUUGAGCGCCCCACUGAGGAUGCCCACGGGCGAUUGGGGCACGG [C13U] | 4.41
CCCAACGACUGCCAAGCGAGAUUACGCUUGAGCGCCCCACUGAGGAUGCCCAUGGGCGAUUGGGGCACGG [G14A C53U] | 4.16
CCCAACGACUGCGGAGCGAGAUUACGCUUGAGCGCCCCACUGAGGAGGCCCACGGGCGAUUGGGGCACGG [C13G U47G] | 6.66
CCCAACGACUGCGGAGCGAGAUUACGCUUGAGCGCCCCACUGAGGAUGCCCACGGGCGACUGGGGCACGG [C13G U60C] | 8.4
CCCAACGACUGCGGAGCGAGAUUACGCUUGAGCGCCCCACUGAGGAUGCCCACGGGCGAGUGGGGCACGG [C13G U60G] | 5.12
CCCAACGACUGCCAAGCGAGAUGACGCUUGAGCGCCCCACUGAGGAUGCCCACGGGCGAUUGGGGCACGG [G14A U23G] | 5.88
CCCAACGACUGCUGAGCGAGAUUACGCCUGAGCGCCCCACUGAGGAUGCCCACGGGCGAUUGGGGCACGG [C13U U28C] | 6.27
CCCAACGACUGCCCAGCGAGAUUACGCUGGAGCGCCCCACUGAGGAUGCCCACGGGCGAUUGGGGCACGG [G14C U29G] | 5.67
CCCAACGACUGCCAAGCGAGAUUGCGCUUGAGCGCCCCACUGAGGAUGCCCACGGGCGAUUGGGGCACGG [G14A A24G] | 5.71
CCCAACGACUGCCAAGCGAGAUUACGCUUGAGCGCCCCUCUGAGGAUGCCCACGGGCGAUUGGGGCACGG [G14A A39U] | 31
CCCAACGACUGCCAAGCGAGAUUACGCUUGAGCGCCCCGCUGAGGAUGCCCACGGGCGAUUGGGGCACGG [G14A A39G] | 9.46
CCCAACGACUGCUGUGCGAGAUUACGCUUGAGCGCCCCACUGAGGAUGCCCACGGGCGAUUGGGGCACGG [C13U A15U] | 4.83
CCCAACGACUGCCAAGCGAGAUUACGCUUGAGUGCCCCACUGAGGAUGCCCACGGGCGAUUGGGGCACGG [G14A C33U] | 6.15
CCCAACGACUGCUGAGCGAGAUUACGCUUGAGCGCCCCUCUGAGGAUGCCCACGGGCGAUUGGGGCACGG [C13U A39U] | 20.4
CCCAACGACUGCUGAGCGAGAUUACGCUUGAGCGCCCCGCUGAGGAUGCCCACGGGCGAUUGGGGCACGG [C13U A39G] | 7.82
CCCAACGACUGCUUAGCGAGAUUACGCUUGAGCGCCCCACUGAGGAUGCCCACGGGCGAUUGGGGCACGG [C13U G14U] | 5.39
CCCAACGACUGCCAAGCGGGAUUACGCUUGAGCGCCCCACUGAGGAUGCCCACGGGCGAUUGGGGCACGG [G14A A19G] | 5.88
CCCAACGACUGCCAAGCGUGAUUACGCUUGAGCGCCCCACUGAGGAUGCCCACGGGCGAUUGGGGCACGG [G14A A19U] | 4.56
CCCAACGACUGCCAAGCGAGAUUACGCUUGAGCGCCCCACUGAGGAUGCCCACAGGCGAUUGGGGCACGG [G14A G54A] | 12.4
CCCAACGACUGCUGAGCGAGAGUACGCUUGAGCGCCCCACUGAGGAUGCCCACGGGCGAUUGGGGCACGG [C13U U22G] | 5.14
CCCAACGACUGCCAAGCGAGGUUACGCUUGAGCGCCCCACUGAGGAUGCCCACGGGCGAUUGGGGCACGG [G14A A21G] | 6.08
CCCAACGACUGCCAAGCGAUAUUACGCUUGAGCGCCCCACUGAGGAUGCCCACGGGCGAUUGGGGCACGG [G14A G20U] | 5.9
CCCAACGACUGCCAAGCGAGAUUACGCUUGAGCGCCCCACUGAGGAUGCCCGCGGGCGAUUGGGGCACGG [G14A A52G] | 4.13
CCCAACGACUGCUGAGCGAGAUUAGGCUUGAGCGCCCCACUGAGGAUGCCCACGGGCGAUUGGGGCACGG [C13U C25G] | 4.69
CCCAACGACUGCUGAGCGAGAUUACACUUGAGCGCCCCACUGAGGAUGCCCACGGGCGAUUGGGGCACGG [C13U G26A] | 4.43
